Here are results for ten molecules from article PMC4137555 (Methods in enzymology, 2011).

Experiment [1] addresses Tiam1 PDZ domain (wild-type) (Homo sapiens, UniProt Q13009). The experiment is classed as binding. Conditions: for ΔGb (free energy of binding): calculated from the dissociation constant, error by error propagation, 25 °C; for Kd: SD; for Σ Singles: sum of the ΔΔGb of the two single-mutant peptides; for binding to the Tiam1 PDZ domain (in words): unpublished data of the authors; for ΔΔGb: ΔΔGb = ΔGb(Core) − ΔGb(peptide). Put shortly: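 His6-tagged Tiam1 PDZ domain expressed in E. coli BL21(DE3), purified by nickel-chelate and size-exclusion chromatography, tag removed with rTEV. N-terminally dansylated peptides (2 or 5 μM) in 20 mM PO4, 50 mM NaCl, 0.5 mM EDTA, pH 6.8, at 25 °C; PDZ added in 20–30 steps. Anisotropy read at λex 340/λem 555 nm and fit hyperbolically. Triplicate titrations, mean Kd ± standard deviation.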

The next experiment has as its target T1, Tiam2 PDZ domain (Homo sapiens, UniProt Q8IVF5).
T1 sequence (Q8IVF5 890-976 limits assumed): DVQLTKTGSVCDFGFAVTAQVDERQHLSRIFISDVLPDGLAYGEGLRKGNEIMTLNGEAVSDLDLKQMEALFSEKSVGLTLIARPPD
The experiment is described as follows: Peptide binding to the Tiam2 PDZ domain. The following applies: unpublished data of the authors.

In a further experiment the target is Model peptide. Conditions: cited from earlier work.
A further experiment deals with T2, KP-4E-Sdc1 peptide.
T2 chain: Dansyl-QEEYYA
The experiment is described as follows: fluorescence anisotropy. Background: Fluorescence polarisation rises when a labelled molecule tumbles more slowly, as on binding a larger partner.

Values joined by “and” are separate entries in the source; they are usually repeats but may differ in a detail not shown here. Equal values may be shown once. Ends that are not written are not given here. Peptide text beside a SMILES is read from it. * marks the point of attachment. Dansyl = CN(C)c1cccc2c(S(=O)(=O)*)cccc12

Chain of Tiam1 PDZ domain (wild-type) (Q13009 841-930 limits assumed): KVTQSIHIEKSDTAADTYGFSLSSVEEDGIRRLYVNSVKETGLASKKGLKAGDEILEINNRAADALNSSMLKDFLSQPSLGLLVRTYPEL

With “SSRKEYYACOOH [Model peptide, reference compound]”, in experiment [1], the “ΔGb (free energy of binding)” value is -5.38 ± 0.05 kcal/mol.
“NKDKEYYVCOOH [Neurexin1, reference compound]”: the “binding to the Tiam2 PDZ domain (in words)” value at Tiam2 PDZ domain is “bound the PDZ domain tightly”.
Take `CN(C)c1cccc2c(S(=O)(=O)N[C@@H](CCC(=O)O)C(=O)N[C@@H](CC(N)=O)C(=O)N[C@@H](CCC(N)=O)C(=O)N[C@@H](CCCCN)C(=O)N[C@@H](CCC(=O)O)C(=O)N[C@@H](Cc3ccc(O)cc3)C(=O)N[C@@H](Cc3ccccc3)C(=O)N[C@@H](Cc3ccccc3)C(=O)O)cccc12` [Caspr4] (Dansyl-ENQKEYFF-OH): the “binding to the Tiam2 PDZ domain (in words)” value at Tiam2 PDZ domain is given as “bound the PDZ domain tightly”. Also, in experiment [1], the Kd was determined as 19 ± 0.4 µM, the “ΔGb (free energy of binding)” value was -6.43 ± 0.02 kcal/mol, the “Σ Singles” value is -0.57 ± 0.09 kcal/mol and the “binding to the Tiam1 PDZ domain (in words)” value is reported as “bound the Tiam1 PDZ domain”. The same molecule gave a ΔΔGb in experiment [1] of -1.09 ± 0.05 kcal/mol. In addition, the “ΔΔΔGint (interaction energy, double-mutant cycle)” value in experiment [1] (double-mutant cycle of evolved peptides: Core, two single mutants, double mutant) is -0.51 kcal/mol and -0.51 ± 0.08 kcal/mol.
For `C[C@H](NC(=O)[C@H](Cc1ccc(O)cc1)NC(=O)[C@H](Cc1ccc(O)cc1)NC(=O)[C@H](CCC(=O)O)NC(=O)[C@H](CCC(=O)O)NC(=O)[C@H](CCC(N)=O)NC(=O)[C@H](CO)NC(=O)[C@H](CO)NS(=O)(=O)c1cccc2c(N(C)C)cccc12)C(=O)O` [KP−4E–Sdc1] (Dansyl-SSQEEYYA-OH), in experiment [1], the Kd was 40 ± 2 µM, the “ΔGb (free energy of binding)” value was -5.99 ± 0.06 kcal/mol and the ΔΔGb is -0.65 ± 0.07 kcal/mol.
Consider Tiam1 PDZ (from UniProt Q13009), for which the Kd in the experiment with Model peptide is 112 µM.
In the case of TKQEEFYACOOH [Syndecan1], in experiment [1], the “ΔGb (free energy of binding)” value was -6.23 ± 0.03 kcal/mol, the “Σ Singles” value was -0.71 ± 0.11 kcal/mol, the “binding to the Tiam1 PDZ domain (in words)” value is “bound the Tiam1 PDZ domain” and the ΔΔGb is -0.88 ± 0.06 kcal/mol.
Consider `C[C@H](NC(=O)[C@H](Cc1ccccc1)NC(=O)[C@H](Cc1ccc(O)cc1)NC(=O)[C@H](CCC(=O)O)NC(=O)[C@H](CCCCN)NC(=O)[C@H](CCC(N)=O)NC(=O)[C@H](CO)NC(=O)[C@H](CO)NS(=O)(=O)c1cccc2c(N(C)C)cccc12)C(=O)O` [YP−1F–Caspr4] (Dansyl-SSQKEYFA-OH), for which, in experiment [1], the Kd came out at 60.1 ± 0.6 µM, the “ΔGb (free energy of binding)” value is -5.75 ± 0.01 kcal/mol and the ΔΔGb is -0.40 ± 0.05 kcal/mol.
For `C[C@H](NC(=O)[C@H](Cc1ccc(O)cc1)NC(=O)[C@H](Cc1ccccc1)NC(=O)[C@H](CCC(=O)O)NC(=O)[C@H](CCCCN)NC(=O)[C@H](CCC(N)=O)NC(=O)[C@H](CO)NC(=O)[C@H](CO)NS(=O)(=O)c1cccc2c(N(C)C)cccc12)C(=O)O` [YP−2F–Sdc1] (Dansyl-SSQKEFYA-OH), in that order: 106 ± 7 µM, -5.42 ± 0.07 kcal/mol and -0.07 ± 0.08 kcal/mol.
For `CN(C)c1cccc2c(S(=O)(=O)N[C@@H](CO)C(=O)N[C@@H](CO)C(=O)N[C@@H](CCC(N)=O)C(=O)N[C@@H](CCCCN)C(=O)N[C@@H](CCC(=O)O)C(=O)N[C@@H](Cc3ccc(O)cc3)C(=O)N[C@@H](Cc3ccc(O)cc3)C(=O)N[C@@H](Cc3ccccc3)C(=O)O)cccc12` [AP0F–Caspr4] (Dansyl-SSQKEYYF-OH), in that order: 89 ± 5 µM, -5.52 ± 0.06 kcal/mol and -0.17 ± 0.08 kcal/mol.

B1: Tiam1 PDZ (protein)
chain: VTQSIHIEKSDTAADTYGFSLSSVEEDGIRRLYVNSVKETGLASKKGLKAGDEILEINNRAADALNSSML
Regarding B1, the Kd with KP-4E-Sdc1 peptide is 40 µM.

The term Kd denotes the concentration at which binding is half-saturated.
